Where a SMILES comes first, the peptide text is derived from it.
Experiments:
PC-12 [1] = test: Radical scavenging activity in rat PC12 cells assessed as inhibition of hydrogen peroxide radical-induced cell damage by MTT assay; assay type: functional, cell-based
How it was run: (§1)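 PC12 cells grown in DMEM with 10% heat-inactivated horse serum, 5% FBS and 1.0 mM pyruvate at 37 °C, 5% CO2. Seeded at 20,000 cells/well on poly-L-lysine and attached 24 h. Pretreated 1 h with 12.5–200 µM compound. Damage induced by SNP 2 mM for 2 h (NO), H2O2 1 mM for 1 h, or H2O2 1 mM/Fe(II) 30 µM for 1 h (·OH). Media replaced, cells incubated 14 h, survival measured by MTT.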

PC-12 [2] = test: Radical scavenging activity in rat PC12 cells assessed as inhibition of hydroxyl radical-induced cell damage by MTT assay; assay type: functional, cell-based; how it was run: as §1
Aorta [3] = test: Nitric oxide radical scavenging activity in rat aortic strip assessed as inhibition of acetylcholine-induced vasorelaxation at 100 uM; assay type: functional, tissue-based
PC-12 [4] = test: Radical scavenging activity in rat PC12 cells assessed as inhibition of nitric oxide radical-induced cell damage by MTT assay; assay type: functional, cell-based; how it was run: as §1
Aorta [5] = test: Nitric oxide radical scavenging activity in rat aortic strip assessed as inhibition of acetylcholine-induced vasorelaxation at 1 uM; assay type: functional, tissue-based
Aorta [6] = test: Nitric oxide radical scavenging activity in rat aortic strip assessed as inhibition of acetylcholine-induced vasorelaxation at 10 uM; assay type: functional, tissue-based
[7] = Aqueous stability assessed as decomposition time at pH 11.5; assay type: physicochemical; details: buffer
How it was run: (§2)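 Each sample dissolved in aqueous solution at pH 2.0, 7.4 or 11.5 (final 10^-2 mM) and held at room temperature for up to 200 h. Decomposition followed by TLC (CHCl3/CH3OH, 20:1). Value is the time at which decomposition appeared.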

[8] = Aqueous stability assessed as decomposition time at pH 7.4; assay type: physicochemical; details: buffer; how it was run: as §2
[9] = Aqueous stability assessed as decomposition time at pH 2.0; assay type: physicochemical; details: buffer; how it was run: as §2
Blood [10] = test: Inhibition of 1 uM platelet activating factor-induced platelet aggregation in rabbit blood; assay type: functional, Oryctolagus cuniculus
How it was run: (§3)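 Platelet-rich plasma made by centrifuging normal rabbit blood anticoagulated with sodium citrate (3.8% final). Platelets adjusted to 2×10^5/µl with autologous plasma. Aggregation induced by PAF or ADP (final 10^-5–10^-7 M) and read by turbidimetry in an aggregometer. Maximal aggregation rate (Am%) taken as peak height of the curve.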

Rattus norvegicus [11] = test: Antithrombotic activity in Wistar rat assessed as dry thrombus weight at 5 umol/kg
Blood [12] = test: Inhibition of 1 uM adenosine diphosphate-induced platelet aggregation in rabbit blood; assay type: functional, Oryctolagus cuniculus; how it was run: as §3
Blood [13] = test: Inhibition of 10 uM adenosine diphosphate-induced platelet aggregation in rabbit blood; assay type: functional, Oryctolagus cuniculus; how it was run: as §3
Rattus norvegicus [14] = test: Antithrombotic activity in Wistar rat assessed as wet thrombus weight at 5 umol/kg; assay type: functional
How it was run: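 Male Wistar rats (250–300 g) anesthetized with pentobarbital sodium (80.0 mg/kg, ip). The right carotid artery and left jugular vein were cannulated via a polyethylene tube containing a thread, filled with NS or compound dissolved in NS (vehicle NS). Blood shunted 15 min. The thread was weighed wet, then after 2 weeks in a desiccator weighed dry. n = 10, ANOVA.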

Blood [15] = test: Inhibition of 10 uM platelet activating factor-induced platelet aggregation in rabbit blood; assay type: functional, Oryctolagus cuniculus; how it was run: as §3
Blood [16] = test: Inhibition of 0.1 uM adenosine diphosphate-induced platelet aggregation in rabbit blood; assay type: functional, Oryctolagus cuniculus; how it was run: as §3
Blood [17] = test: Inhibition of 0.1 uM platelet activating factor-induced platelet aggregation in rabbit blood; assay type: functional, Oryctolagus cuniculus; how it was run: as §3

CC(C)(C)OC(=O)N[C@@H](CCCCNC(=O)COc1ccc(C2=[N+]([O-])C(C)(C)C(C)(C)N2O)cc1)C(=O)O
EC50 (PC-12 [1]): 29.3 µM | EC50 (PC-12 [2]): 97.7 µM | inhibition (Aorta [3]): 97.9% | EC50 (PC-12 [4]): 89.9 µM | inhibition (Aorta [5]): 28% | inhibition (Aorta [6]): 72.7%

CC1(C)N(O)C(c2ccc(OCCNC(=O)C[C@H](N)C(=O)O)cc2)=[N+]([O-])C1(C)C
EC50 (PC-12 [1]): 48.6 µM | EC50 (PC-12 [2]): 58.2 µM | inhibition (Aorta [3]): 97.5% | EC50 (PC-12 [4]): 42.3 µM | inhibition (Aorta [5]): 26.7% | inhibition (Aorta [6]): 72.8%

N[C@@H](CCC(=O)O)C(=O)N[C@@H](CS)C(=O)NCC(=O)O (H-Glu-Cys-Gly-OH)
inhibition (Aorta [3]): 9.2% | inhibition (Aorta [5]): 3.2% | inhibition (Aorta [6]): 5.2%

CC(C)(C)OC(=O)N[C@@H](CCCNC(=N)NC(=O)COc1ccc(C2=[N+]([O-])C(C)(C)C(C)(C)N2O)cc1)C(=O)O
EC50 (PC-12 [1]): 32.4 µM | EC50 (PC-12 [2]): 102 µM | inhibition (Aorta [3]): 95% | EC50 (PC-12 [4]): 93 µM | inhibition (Aorta [5]): 24.1% | inhibition (Aorta [6]): 71.2%

COC(=O)[C@@H](N)CC(=O)NCCOc1ccc(C2=[N+]([O-])C(C)(C)C(C)(C)N2O)cc1
EC50 (PC-12 [1]): 47.8 µM | EC50 (PC-12 [2]): 55.6 µM | inhibition (Aorta [3]): 99.1% | EC50 (PC-12 [4]): 39 µM | inhibition (Aorta [5]): 29.2% | inhibition (Aorta [6]): 76%

CC1(C)N(O)C(C(=O)O)=[N+]([O-])C1(C)C
Time [7]: 2.5 h | inhibition (Aorta [3]): 34.3% | Time [8]: 18 h | inhibition (Aorta [5]): 1.7% | Time [9]: 2 h | inhibition (Aorta [6]): 25%

CC1(C)N(O)C(c2ccc(O)cc2)=[N+]([O-])C1(C)C
EC50 (PC-12 [1]): 49.1 µM | Time [7]: > 200 h | inhibition (INH) (Blood [10]): 52.45% | dry thrombus weight (Rattus norvegicus [11]): 6.8 mg | EC50 (PC-12 [2]): 56.9 µM | inhibition (Aorta [3]): 99.2% | EC50 (PC-12 [4]): 40 µM | inhibition (INH) (Blood [12]): 50.39% | inhibition (INH) (Blood [13]): 49.28% | Time [8]: > 200 h | Activity (Rattus norvegicus [14]): 38.9 mg | inhibition (INH) (Blood [15]): 54% | inhibition (INH) (Blood [16]): 49.01% | inhibition (Aorta [5]): 26.1% | inhibition (INH) (Blood [17]): 53.04% | Time [9]: > 200 h | inhibition (Aorta [6]): 73.1%

CC1(C)N(O)C(c2ccc(OCCNC(=O)CC[C@H](N)C(=O)N[C@H](CS)C(=O)NCC(=O)O)cc2)=[N+]([O-])C1(C)C
inhibition (Aorta [3]): 97.3% | inhibition (Aorta [5]): 25.9% | inhibition (Aorta [6]): 72.2%

CC1(C)N(O)C(CCl)=[N+]([O-])C1(C)C
Time [7]: 2.5 h | inhibition (Aorta [3]): 25% | Time [8]: 18 h | inhibition (Aorta [5]): 1.6% | Time [9]: 2 h | inhibition (Aorta [6]): 7.7%

CC1(C)N(O)C(c2ccc(OCC(=O)N[C@@H](CCCCN)C(=O)O)cc2)=[N+]([O-])C1(C)C
EC50 (PC-12 [1]): 30.1 µM | EC50 (PC-12 [2]): 99.1 µM | inhibition (Aorta [3]): 98.9% | EC50 (PC-12 [4]): 90.6 µM | inhibition (Aorta [5]): 28.7% | inhibition (Aorta [6]): 74%

CC1(C)N(O)C(c2ccc(OCC(=O)N[C@@H](CCCNC(=N)N)C(=O)O)cc2)=[N+]([O-])C1(C)C
EC50 (PC-12 [1]): 32.1 µM | EC50 (PC-12 [2]): 101 µM | inhibition (Aorta [3]): 15.9% | EC50 (PC-12 [4]): 92.9 µM | inhibition (Aorta [5]): 7.8% | inhibition (Aorta [6]): 10.7%

CC1(C)N(O)C(c2ccc(OCCNC(=O)CC[C@H](N)C(=O)O)cc2)=[N+]([O-])C1(C)C
EC50 (PC-12 [1]): 49.6 µM | EC50 (PC-12 [2]): 58.1 µM | inhibition (Aorta [3]): 97.1% | EC50 (PC-12 [4]): 41.8 µM | inhibition (Aorta [5]): 26.2% | inhibition (Aorta [6]): 72.4%
